From ChEMBL document CHEMBL4020823, “Highly Selective, Potent, and Oral mTOR Inhibitor for Treatment of Cancer as Autophagy Inducer” (J Med Chem, 2018)
pIC50: −log10 of the molar value. The source made the active and inactive calls. No cut-off for these calls is given here.

Tests used:
[1] = AUC (0 to infinity) in Sprague-Dawley rat at 20 mg/kg, iv administered as single dose by HPLC analysis; assay type: ADME, organism-based; design: dose 20 mg/kg, time infinity, route intravenous; conditions: in vivo
In short: (§1)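 Rats fasted overnight, then given one 20 mg/kg dose either iv or po. Blood was collected and centrifuged at once to obtain plasma. Plasma drug levels were measured by HPLC, and PK parameters were derived from the concentration-time data.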

Mus musculus [2] = test: Down regulation of 4E-BP1 phosphorylation at Thr37/46 residues in human T47D cells xenografted in BALB/c nude mouse administered via oral gavage after 3 weeks by hematoxylin and eosine staining based light microscopic assay; assay type: functional, cell-based
In short: (§2)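 Tumours from the oral 3-week T-47D xenograft study were formalin-fixed, paraffin-embedded and cut into 5 μm sections. Sections were deparaffinized, rehydrated and incubated overnight at 4 °C with phospho-specific primary antibody at 1:100. Biotin secondary was applied for 1 h at room temperature, then ABC-peroxidase/DAB with hematoxylin counterstain. Sections were viewed by light microscopy.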

[3] = Clearance in Sprague-Dawley rat at 20 mg/kg, iv administered as single dose by HPLC analysis; assay type: ADME, organism-based; conditions: in vivo; in short: as §1
Mus musculus [4] = organism: Mus musculus; test: Inhibition of full length recombinant mouse p85alpha/PI3K p110alpha H1047R mutant at 1 uM relative to control
In short: (§3)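 Eurofins KinaseProfiler panel with compound at a single 1 μM concentration. ATP at the Km of each kinase. Result is % inhibition, mean of two independent experiments.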

[5] = biological target: PI3-kinase p110-delta/p85-alpha (Homo sapiens) (UniProt P27986+O00329); test: Inhibition of full length recombinant human PI3K p110delta/p85alpha at 1 uM relative to control; assay type: protein-complex assay; in short: as §3
[6] = biological target: PI3K p110 beta/p85 alpha (Mus musculus) (UniProt P26450+Q8BTI9); test: Inhibition of full length recombinant mouse PI3K p110beta/p85alpha at 1 uM relative to control; assay type: protein-complex assay; in short: as §3
Homo sapiens [7] = organism: Homo sapiens; test: Inhibition of mTORC1 in human MDA-MB-231 cells assessed as reduction in 4E-BP1 phosphorylation at Thr37/46 residues at 0.25 to 0.5 uM by Western blot analysis; assay type: cell-based
In short: (§4)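 Cells treated with the indicated concentrations, then whole-cell lysates immunoblotted. mTORC1 activity read as S6 and 4E-BP1 phosphorylation; mTORC2 activity read as AKT Ser473 phosphorylation. Blocking in 5% skim milk, primary antibodies at 4 °C overnight, peroxidase-conjugated secondary, ECL detection.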

Homo sapiens [8] = organism: Homo sapiens; test: Inhibition of mTORC2 in human T47D cells assessed as reduction in AKT phosphorylation at Ser473 residues at 0.25 to 0.5 uM by Western blot analysis; assay type: cell-based
In short: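 Cells exposed to a range of compound concentrations; whole-cell lysates immunoblotted for phospho-AKT (Ser473) as the mTORC2 readout, alongside S6 and 4E-BP1 phosphorylation for mTORC1. Membranes blocked in 5% skim milk, primary antibodies overnight at 4 °C, peroxidase-conjugated anti-mouse or anti-rabbit IgG secondary, ECL detection. Rapamycin as comparator.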

T47D [9] = test: Cell cycle arrest in human T47D cells assessed as accumulation at G0/G1 phase at 0.25 to 0.5 uM after 24 hrs by propidium iodide-staining based flow cytometric analysis; assay type: functional
In short: (§5)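 Cells were seeded at 5 × 10^5 cells/mL. At 24 h after plating they were treated with increasing concentrations for 24 h, washed in PBS, and fixed in ice-cold 70% ethanol for at least 24 h. They were stained with propidium iodide plus RNase A for 30 min at 37 °C and analysed by flow cytometry for phase distribution.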

Homo sapiens [10] = organism: Homo sapiens; test: Inhibition of mTORC1 in human MDA-MB-231 cells assessed as reduction in S6 phosphorylation at Ser 240/244 residues at 0.25 to 0.5 uM by Western blot analysis; assay type: cell-based; in short: as §4
Homo sapiens [11] = organism: Homo sapiens; test: Inhibition of mTORC1 in human SiHa cells assessed as reduction in 4E-BP1 phosphorylation at Ser65 residues at 0.25 to 0.5 uM by Western blot analysis; assay type: cell-based; in short: as §4
Homo sapiens [12] = organism: Homo sapiens; test: Inhibition of mTORC1 in human SiHa cells assessed as reduction in 4E-BP1 phosphorylation at Thr37/46 residues at 0.25 to 0.5 uM by Western blot analysis; assay type: cell-based; in short: as §4
MCF7 [13] = test: Induction of autophagy in human MCF7 cells assessed as increase in LC3-2 puncta level after 48 hrs by immunofluorescence staining based microscopic analysis; assay type: functional, cell-based
Mus musculus [14] = test: Down regulation of 4E-BP1 phosphorylation at Ser65 residues in human T47D cells xenografted in BALB/c nude mouse administered via oral gavage after 3 weeks by hematoxylin and eosine staining based light microscopic assay; assay type: functional, cell-based; in short: as §2
Mus musculus [15] = organism: Mus musculus; test: Inhibition of full length recombinant mouse PI3K p110alpha/p65alpha at 1 uM relative to control; in short: as §3
[16] = biological target: Phosphatidylinositol 4,5-bisphosphate 3-kinase catalytic subunit gamma isoform (Homo sapiens) (UniProt P48736); test: Inhibition of full length recombinant human PI3K p120gamma at 1 uM relative to control; in short: as §3
Phosphatidylinositol 4,5-bisphosphate 3-kinase catalytic subunit gamma isoform (Homo sapiens), sequence (P48736 whole entry, looked up, canonical isoform): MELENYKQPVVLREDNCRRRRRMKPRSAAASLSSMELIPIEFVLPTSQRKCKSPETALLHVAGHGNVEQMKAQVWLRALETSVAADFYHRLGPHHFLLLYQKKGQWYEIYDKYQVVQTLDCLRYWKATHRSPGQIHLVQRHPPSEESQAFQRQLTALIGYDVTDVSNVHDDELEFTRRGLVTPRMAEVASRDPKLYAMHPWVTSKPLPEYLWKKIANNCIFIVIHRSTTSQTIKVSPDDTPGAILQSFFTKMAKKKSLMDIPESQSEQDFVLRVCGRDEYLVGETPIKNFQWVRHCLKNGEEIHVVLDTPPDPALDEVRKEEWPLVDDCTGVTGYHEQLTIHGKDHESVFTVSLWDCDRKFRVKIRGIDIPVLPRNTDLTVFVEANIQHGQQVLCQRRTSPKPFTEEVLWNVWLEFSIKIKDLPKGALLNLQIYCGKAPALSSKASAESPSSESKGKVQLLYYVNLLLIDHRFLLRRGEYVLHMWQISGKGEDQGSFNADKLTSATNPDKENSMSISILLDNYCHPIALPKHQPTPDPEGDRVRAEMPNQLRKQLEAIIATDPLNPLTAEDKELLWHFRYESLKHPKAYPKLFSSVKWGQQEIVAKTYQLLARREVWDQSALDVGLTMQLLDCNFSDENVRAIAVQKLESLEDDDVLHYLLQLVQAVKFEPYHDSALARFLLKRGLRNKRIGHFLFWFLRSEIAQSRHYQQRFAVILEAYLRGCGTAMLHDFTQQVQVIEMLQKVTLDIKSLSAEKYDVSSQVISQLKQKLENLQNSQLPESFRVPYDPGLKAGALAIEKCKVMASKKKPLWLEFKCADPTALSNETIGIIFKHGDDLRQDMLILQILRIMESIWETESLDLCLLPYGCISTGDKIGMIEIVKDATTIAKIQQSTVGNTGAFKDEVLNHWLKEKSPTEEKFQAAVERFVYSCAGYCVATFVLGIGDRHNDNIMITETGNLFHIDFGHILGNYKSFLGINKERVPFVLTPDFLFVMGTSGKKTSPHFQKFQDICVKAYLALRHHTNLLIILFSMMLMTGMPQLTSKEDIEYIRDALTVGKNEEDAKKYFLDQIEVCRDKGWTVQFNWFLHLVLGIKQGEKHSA

T47D [17] = test: Antitumor activity against human T47D cells xenografted in BALB/c nude mouse assessed as decrease in tumor growth administered via oral gavage after 3 weeks; assay type: functional, cell-based
[18] = AUC (0 to infinity) in Sprague-Dawley rat at 20 mg/kg, po administered as single dose by HPLC analysis; assay type: ADME, organism-based; design: dose 20 mg/kg, route oral, time infinity; conditions: in vivo; in short: as §1
[19] = MRT (0 to infinity) in Sprague-Dawley rat at 20 mg/kg, iv administered as single dose by HPLC analysis; assay type: ADME, organism-based; conditions: in vivo
In short: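 Rats fasted overnight, then given a single 20 mg/kg dose either iv or po. Blood collected and centrifuged immediately to obtain plasma. Plasma drug levels measured by HPLC, and pharmacokinetic parameters derived from both routes.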

HeLa [20] = test: Inhibition of mTORC1 in human HeLa cells assessed as reduction in 4E-BP1 phosphorylation at Ser65 residues at 0.5 to 1 uM by Western blot analysis; assay type: cell-based; in short: as §4
[21] = test system: PI3-kinase p110-alpha/p85-alpha (Homo sapiens), P27986+P42336 [E542K]; test: Inhibition of full length recombinant human p85alpha/PI3K p110alpha E542K mutant at 1 uM relative to control; in short: as §3
MCF7 [22] = test: Cell cycle arrest in human MCF7 cells assessed as accumulation at G0/G1 phase at 0.25 to 0.5 uM after 24 hrs by propidium iodide-staining based flow cytometric analysis; assay type: functional; in short: as §5
MDA-MB-231 = test: Growth inhibition of human MDA-MB-231 cells after 72 hrs by CCK8 assay; assay type: functional, cell-based; conditions: MDA-MB-231, 72 h
In short: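 Cells were seeded at 2000–3000 per well and grown 24 h in serum-containing medium. They were then exposed to serially diluted compound for 72 h at 37 °C, 5% CO2. CCK8 reagent was added for 1–4 h and absorbance read at 450 nm. Inhibition = (AC − AS)/(AC − Ab) × 100%. IC50 is the average of at least three independent determinations.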

T47D [23] = test: Antitumor activity against human T47D cells xenografted in BALB/c nude mouse assessed as tumor weight at 60 mg/kg, po administered via gavage after 3 weeks (reference value: 1.23 g); assay type: functional
HeLa [24] = test: Inhibition of mTORC1 in human HeLa cells assessed as reduction in 4E-BP1 phosphorylation at Thr37/46 residues at 0.5 to 1 uM by Western blot analysis; assay type: cell-based; in short: as §4

AUC(0-inf) [1]: 6560 ng·h/mL
clearance [3]: 25.5 mL/min/kg
inhibition (Mus musculus [4]): 7%
inhibition [5]: 9%
inhibition [6]: 5%
inhibition (Mus musculus [15]): 9%
inhibition [16]: 4%
AUC(0-inf) [18]: 2850 ng·h/mL
MRT inf [19]: 11.6 h
inhibition [21]: 11%
pIC50 (MDA-MB-231): 7.00
Structure (SMILES): N#CCN1CCC(n2c(=O)cnc3cnc4ccc(-c5ccc(N)nc5)cc4c32)CC1
Activity (Mus musculus [2]): Dose-dependent effect
inhibition (Homo sapiens [7]): Active
inhibition (Homo sapiens [8]): Active
Activity (T47D [9]): Active
inhibition (Homo sapiens [10]): Active
inhibition (Homo sapiens [11]): Active
inhibition (Homo sapiens [12]): Active
Activity (MCF7 [13]): Dose-dependent effect
Activity (Mus musculus [14]): Dose-dependent effect
TGI (T47D [17]): Dose-dependent effect
inhibition (HeLa [20]): Active
Activity (MCF7 [22]): Active
Activity (T47D [23]): 0.194 g
inhibition (HeLa [24]): Active
